Experimental data gathered from unrelated publications.
Lines come from different studies, so protocols differ.
Target: Protein-tyrosine kinase 6 (PTK6, Homo sapiens, UniProt Q13882)

| Structure (SMILES) | assay | setting | endpoint | value |
| --- | --- | --- | --- | --- |
| CC(C)(C)c1nc2c(s1)c1nc(N)ncc1c1ccc(NS(=O)(=O)c3c(F)cccc3F)c(F)c12 | enzyme activity, inhibitor, radiometric | 1 µM | remaining activity | 104% |
| COc1ccc2c(O[C@@H]3C[C@H]4C(=O)N[C@]5(C(=O)O)CC5/C=C\CCCCC[C@H](NC(=O)OC5CCCC5)C(=O)N4C3)cc(-c3csc(NC(=O)C(C)C)n3)nc2c1C (stereo partly shown) | cell-free assay, competition with immobilised ligand | 1 µM | remaining binding | 97% |
| Cc1cc(NC(=O)c2cccc3cc(-c4cccc5[nH]nc(N)c45)ccc23)ccc1F | enzyme activity, inhibitor | 0.1 µM | activity vs control | 97% |
| CCN(CC)CCNC(=O)c1c(C)[nH]c(/C=C2\C(=O)Nc3ccc(F)cc32)c1C | enzyme activity, inhibitor | 0.3 µM | inhibition | 6% |
| Nc1nc(Nc2ccc(S(N)(=O)=O)cc2)nn1C(=O)c1c(F)cccc1F | cell-free assay | 0.5 µM | remaining signal | 83.9% |
| Cc1ccc(C(=O)NCc2ccsc2)cc1C#Cc1cn(C(C)C)c2ncnc(N)c12 | enzyme activity, inhibitor | 1 µM | activity vs control | 7% |
| N#CCCc1ccc2c(c1)-c1[nH]c3ccc([N+](=O)[O-])cc3c1CC(=O)N2 | cell-free assay | 0.5 µM | remaining signal | 94.6% |
| FC(F)(F)Oc1cccc(-c2cnc3ccc(-c4ccncc4)nn23)c1 | enzyme activity, inhibitor, radiometric | 1 µM | activity vs control | 72% |
| O=C1NC(=O)c2cc(Nc3ccc(F)cc3)c(Nc3ccc(F)cc3)cc21 | cell-free assay | 0.5 µM | remaining signal | 95.1% |
| CCN(CC)c1ccc(C2=NNC(=O)CC2C)cc1[N+](=O)[O-] (stereo not shown) | enzyme activity, inhibitor | 10 µM | remaining activity | 105% |
| Nc1ncnc2occ(-c3ccc(NC(=O)Nc4cc(C(F)(F)F)ccc4F)cc3)c12 | cell-free assay, inhibitor | 20 µM | remaining signal | 20% |
| Cc1sc(C(=O)NC2COC2)cc1-n1cc(NC(=O)Nc2c(F)cccc2Cl)cn1 | enzyme activity, inhibitor | 10 µM | remaining activity | 78.9% |
| O=C(NS(=O)(=O)c1ccc(NCC2CCOCC2)c([N+](=O)[O-])c1)c1ccc(N2CCN(Cc3ccc(C(F)(F)F)cc3-c3ccc(Cl)cc3)CC2)cc1Oc1cnc2[nH]ccc2c1 | cell-free assay, competition with immobilised ligand | 1 µM | remaining binding | 100% |
| COc1cc(/C=C/C(=O)CC(=O)/C=C/c2ccc(O)c(OC)c2)ccc1O | enzyme activity, inhibitor | 1 µM | activity vs control | 85% |
| CNC(=O)c1cc(Oc2ccc(NC(=O)Nc3ccc(Cl)c(C(F)(F)F)c3)cc2)ccn1 | enzyme activity, inhibitor | 10 µM | inhibition | 58% |
| Cc1nc(Cc2cccc(C(F)(F)F)c2)sc1-c1ccc(C(N)=O)nc1 | cell-free assay, competition with immobilised ligand | 1 µM | remaining binding | 100% |
| COc1cc(Nc2cnc(C#N)c(O[C@H](C)CN(C)C)n2)ncc1-c1cnn(C)c1 | enzyme activity, inhibitor, radiometric | 10 µM | remaining activity | 91% |
| CS(=O)(=O)c1cc(C2(NC(=O)c3cncc4c3cnn4-c3ccc(F)cc3)CC2)ccn1 | cell-free assay, competition with immobilised ligand | 1 µM | remaining binding | 80% |
| Cc1ccc(C(=O)Nc2ccc(CN3CCN(C)CC3)c(C(F)(F)F)c2)cc1C#Cc1cnc2cccnn12 | enzyme activity, inhibitor | 23.5 nM | remaining activity | 95% |
| COc1cc2ncnc(Nc3ccc(Oc4ccccc4)c(C)c3C)c2cc1OC | enzyme activity, inhibitor | 1 µM | inhibition | 93% |
| O=C(O)[C@@H]1[C@@H](Cn2nnc3ccccc3c2=O)CC[C@H]1C(=O)c1ccc(OCCC2CCOCC2)cc1 | cell-free assay, competition with immobilised ligand | 1 µM | remaining binding | 99% |
| O=C(Nc1cnn(-c2csc(C(=O)NC3COC3)c2)c1)Nc1ccccc1Cl | enzyme activity, inhibitor | 5 µM | remaining activity | 118% |
| O=C(N1CCS(=O)(=O)CC1)N1C[C@H](c2ccc(OC(F)(F)F)cc2)C[C@H](c2nc(C3CC3)no2)C1 | cell-free assay, competition with immobilised ligand | 1 µM | remaining binding | 100% |
| CN(C)C1CCN(CC#Cc2nn(C3CCCC3)c3nc(NCc4ccccc4)ncc23)C1 (stereo not shown) | enzyme activity, inhibitor, FRET | 0.1 µM | inhibition | -2% |
| CN(c1ccnc(CNc2nc(Nc3ccc4c(c3)CC(=O)N4)ncc2C(F)(F)F)n1)S(C)(=O)=O | cell-free assay, competition with immobilised ligand | 1 µM | remaining binding | 100% |
| COc1cc(Cl)c(C(=O)N[C@@H](CN[C@H]2CC[C@@H](N)CC2)Cc2ccc(C#N)cc2)cc1-c1ccc(CN[C@H](C)c2ccc(C)cc2)o1 | enzyme activity, inhibitor | 1 µM | remaining activity | 98% |
| CC(=O)C1=C(C)N(c2cccc(C(F)(F)F)c2)C(=O)N[C@@H]1c1ccc(C#N)nc1 | cell-free assay, competition with immobilised ligand | 1 µM | remaining binding | 100% |
| Cc1ccc(Nc2nccc(N(C)c3ccc4c(C)n(C)nc4c3)n2)cc1S(N)(=O)=O | enzyme activity, inhibitor | 0.3 µM | inhibition | 23% |
